Measured values: ChEMBL document CHEMBL1145777 (J Med Chem, 2003)

Columns and labels:
[1] = target: T1, Mu-type opioid receptor (Homo sapiens, UniProt P35372); test: Incorporation of [35S]- GTPgammaS into CHO membranes expressing human Opioid receptor mu 1
[2] = target: Mu-type opioid receptor (Cavia porcellus, UniProt P97266); test: Binding affinity towards Opioid receptor mu 1 from guinea pig brain using [3H]DAMGO as radioligand
[3] = target: T2, Kappa-type opioid receptor (Homo sapiens, UniProt P41145); test: (§1) Incorporation of [35S]GTP-gamma-S, into CHO membranes expressing human Opioid receptor kappa 1; type: functional
T2 sequence (P41145 whole entry): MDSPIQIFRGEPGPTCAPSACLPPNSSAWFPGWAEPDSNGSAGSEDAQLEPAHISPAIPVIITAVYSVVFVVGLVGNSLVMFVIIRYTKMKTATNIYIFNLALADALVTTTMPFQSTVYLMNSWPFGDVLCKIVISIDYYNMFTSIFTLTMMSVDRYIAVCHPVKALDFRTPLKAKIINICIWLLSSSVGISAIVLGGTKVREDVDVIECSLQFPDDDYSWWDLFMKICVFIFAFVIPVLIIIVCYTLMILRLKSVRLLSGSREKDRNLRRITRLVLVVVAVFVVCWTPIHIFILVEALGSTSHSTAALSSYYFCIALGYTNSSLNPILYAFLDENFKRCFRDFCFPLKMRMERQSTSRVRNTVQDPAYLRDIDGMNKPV

[4] = target: Kappa-type opioid receptor (Cavia porcellus, UniProt P41144); test: Binding affinity towards Opioid receptor kappa 1 from guinea pig brain using [3H]U-69593 as radioligand
Sequence of Kappa-type opioid receptor (Cavia porcellus, UniProt P41144) (P41144 whole entry): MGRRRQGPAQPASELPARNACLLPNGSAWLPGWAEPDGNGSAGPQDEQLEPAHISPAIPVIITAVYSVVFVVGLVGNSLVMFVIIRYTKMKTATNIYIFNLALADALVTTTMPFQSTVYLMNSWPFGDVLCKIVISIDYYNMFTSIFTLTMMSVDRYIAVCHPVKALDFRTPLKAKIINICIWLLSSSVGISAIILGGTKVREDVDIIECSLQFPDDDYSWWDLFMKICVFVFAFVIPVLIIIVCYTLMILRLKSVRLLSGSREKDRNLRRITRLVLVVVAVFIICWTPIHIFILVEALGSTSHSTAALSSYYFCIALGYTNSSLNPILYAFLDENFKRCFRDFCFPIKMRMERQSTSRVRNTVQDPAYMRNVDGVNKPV
Summary of the method: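 Uses 1 nM [3H]U69,593 with guinea pig brain membrane protein (500 µg), 12 concentrations, 50 mM Tris-HCl pH 7.5, 60 min at 25 °C. Nonspecific binding with 10 µM naloxone. Filters pre-soaked in 0.1% polyethylenimine; bound label counted.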

[5] = Binding affinity towards Opioid receptor delta 1 from guinea pig brain using [3H]naltrindole as radioligand
[6] = target: Kappa-type opioid receptor (Cavia porcellus) (UniProt P41144); test: Ratio of binding affinity of Opioid receptor kappa 1 to Opioid receptor mu 1 to Opioid receptor delta 1; kappa:mu:delta = 5:4:1
Sequence of Kappa-type opioid receptor (Cavia porcellus) (P41144 whole entry): as above

[7] = target: T1, Mu-type opioid receptor; test: Incorporation of [35S]GTP-gamma-S, into CHO membranes expressing human Opioid receptor mu 1; type: functional
[8] = target: T2, Kappa-type opioid receptor; test: as §1; type: functional; remark: listed apart in the source
[9] = target: Kappa-type opioid receptor (Cavia porcellus) (UniProt P41144); test: Ratio of binding affinity of Opioid receptor kappa 1 to Opioid receptor mu 1 to Opioid receptor delta 1; kappa:mu:delta = 7:3:1
[10] = target: Kappa-type opioid receptor (Cavia porcellus) (UniProt P41144); test: Ratio of binding affinity of Opioid receptor kappa 1 to Opioid receptor mu 1 to Opioid receptor delta 1; kappa:mu:delta = 11:7:1
[11] = target: Kappa-type opioid receptor (Cavia porcellus) (UniProt P41144); test: Ratio of binding affinity of Opioid receptor kappa 1 to Opioid receptor mu 1 to Opioid receptor delta 1; kappa:mu:delta = 150:7:1
[12] = target: Kappa-type opioid receptor (Cavia porcellus) (UniProt P41144); test: Ratio of binding affinity of Opioid receptor kappa 1 to Opioid receptor mu 1 to Opioid receptor delta 1; kappa:mu:delta = 47:26:1
[13] = target: Kappa-type opioid receptor (Cavia porcellus) (UniProt P41144); test: Ratio of binding affinity of Opioid receptor kappa 1 to Opioid receptor mu 1 to Opioid receptor delta 1; kappa:mu:delta = 10:9:1
[14] = target: Kappa-type opioid receptor (Cavia porcellus) (UniProt P41144); test: Ratio of binding affinity of Opioid receptor kappa 1 to Opioid receptor mu 1 to Opioid receptor delta 1; kappa:mu:delta = 16:14:1
[15] = target: Kappa-type opioid receptor (Cavia porcellus) (UniProt P41144); test: Ratio of binding affinity of Opioid receptor kappa 1 to Opioid receptor mu 1 to Opioid receptor delta 1; kappa:mu:delta = 26:81:1
[16] = target: Kappa-type opioid receptor (Cavia porcellus) (UniProt P41144); test: Ratio of binding affinity of Opioid receptor kappa 1 to Opioid receptor mu 1 to Opioid receptor delta 1; kappa:mu:delta = 12:38:1

T1 sequence (P35372 whole entry): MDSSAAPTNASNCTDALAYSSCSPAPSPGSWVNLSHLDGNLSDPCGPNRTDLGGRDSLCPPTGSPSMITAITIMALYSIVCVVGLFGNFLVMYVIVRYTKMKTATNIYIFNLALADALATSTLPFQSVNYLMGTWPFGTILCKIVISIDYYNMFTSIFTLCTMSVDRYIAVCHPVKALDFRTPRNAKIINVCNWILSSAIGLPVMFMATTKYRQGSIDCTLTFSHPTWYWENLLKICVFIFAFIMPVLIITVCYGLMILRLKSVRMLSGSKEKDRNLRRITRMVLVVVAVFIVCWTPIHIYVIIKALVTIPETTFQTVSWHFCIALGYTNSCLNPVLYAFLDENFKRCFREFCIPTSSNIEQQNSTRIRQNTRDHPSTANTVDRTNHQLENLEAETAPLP
Sequence of Mu-type opioid receptor (Cavia porcellus, UniProt P97266) (P97266 whole entry): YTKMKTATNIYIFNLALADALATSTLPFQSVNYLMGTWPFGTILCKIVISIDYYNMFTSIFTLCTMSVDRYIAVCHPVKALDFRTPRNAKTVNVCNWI

## CC[C@@]12CCN(CC3CC3)C(C(=O)c3ccc(N)cc31)[C@@H]2C (single isomer, unassigned; (-)) [listing 1 of 2 here]
[1]
  EC50: 92 nM
[2]
  Ki: 2.7 nM
[3]
  EC50: 2.8 nM
[4]
  Ki: 1.1 nM

## COc1cccc(Nc2ccc3c(c2)[C@@]2(C)CCN(CC4CC4)C(C3)[C@@H]2C)c1
[2]
  Ki: 1.8 nM
[4]
  Ki: 1 nM

## CC(C)Nc1ccc2c(c1)[C@@]1(C)CCN(CC3CC3)C(C2)[C@@H]1C
[5]
  Ki: 460 nM

## C[C@H]1C2Cc3ccc(N4CCOCC4)cc3[C@@]1(C)CCN2CC1CC1
[6]
  Ratio: 5
[5]
  Ki: 2800 nM

## C[C@H]1C2Cc3ccc(Nc4ccccn4)cc3[C@@]1(C)CCN2CC1CC1
[2]
  Ki: 4.2 nM
[4]
  Ki: 9.2 nM

## CC[C@@]12CCN(CC3CC3)C(C(=O)c3ccc(N)cc31)[C@@H]2C (single isomer, unassigned; (-)) [listing 2 of 2 here]
[7]
  Emax: 10%
[8]
  Emax: 110%
[9]
  Ratio: 7

## C[C@H]1[C@H]2Cc3ccc(O)cc3[C@]1(C)CCN2CC1CC1 (stereo in doubt) [CYCLAZOCINE]
[3]
  EC50: 1.6 nM

## C[C@H]1[C@H]2Cc3ccc(Nc4ccccc4)cc3[C@@]1(C)CCN2CC1CC1 (stereo in doubt; 10) [listing 1 of 2 here]
[10]
  Ratio: 11

## C[C@H]1C2C(=O)c3ccc(O)cc3[C@@]1(C)CCN2CC1CC1
[1]
  EC50: 21 nM
[7]
  Emax: 40%
[8]
  Emax: 80%
[3]
  EC50: 3.3 nM
[4]
  Ki: 1 nM

## CC[C@@]12CCN(CC3CC3)C(C(=O)c3ccc(N)cc31)[C@@H]2C (stereo in doubt; 44)
[7]
  Emax: 60%
[8]
  Emax: 100%
[11]
  Ratio: 150

## C[C@H]1[C@H]2Cc3ccc(Nc4ccccc4)cc3[C@@]1(C)CCN2CC1CC1 (stereo in doubt; 10) [listing 2 of 2 here]
[5]
  Ki: 9.4 nM

## C[C@H]1[C@H]2Cc3ccc(N)cc3[C@@]1(C)CCN2C[C@@H]1CCCO1
[8]
  Emax: 330%
[2]
  Ki: 14 nM
[3]
  EC50: 70 nM
[12]
  Ratio: 47
[4]
  Ki: 7.8 nM

## C[C@H]1C2C(=O)c3ccc(N)cc3[C@@]1(C)CCN2CC1CC1
[1]
  EC50: 180 nM
[7]
  Emax: 80%
[8]
  Emax: 70%
[2]
  Ki: 3.6 nM
[3]
  EC50: 9.7 nM
[4]
  Ki: 0.8 nM

## COc1ccc(CNc2ccc3c(c2)[C@@]2(C)CCN(CC4CC4)C(C3)[C@@H]2C)cc1
[2]
  Ki: 7.8 nM
[4]
  Ki: 71 nM

## C[C@H]1C2Cc3ccc(Nc4ccc(Cl)cc4)cc3[C@@]1(C)CCN2CC1CC1
[2]
  Ki: 3 nM
[13]
  Ratio: 10
[4]
  Ki: 2.5 nM

## C[C@H]1[C@H]2Cc3ccc(Nc4ccccc4)cc3[C@@]1(C)CCN2CC1CC1 [listing 1 of 2 here]
[7]
  Emax: 50%
[8]
  Emax: 120%

## C[C@H]1C2Cc3ccc(Nc4ccc(C(F)(F)F)cc4)cc3[C@@]1(C)CCN2CC1CC1
[2]
  Ki: 13 nM
[14]
  Ratio: 16
[4]
  Ki: 11 nM

## CC[C@@]12CCN(CC3CC3)C(C(=O)c3ccc(O)cc31)[C@@H]2C (single isomer, unassigned; (-)) [ETHYLKETOCYCLAZOCINE]
[1]
  EC50: 5.5 nM
[2]
  Ki: 0.73 nM

## C[C@H]1C2Cc3ccc(NCc4ccccc4)cc3[C@@]1(C)CCN2CC1CC1 (stereo in doubt; 25) [listing 1 of 2 here]
[5]
  Ki: 57 nM

## C[C@H]1[C@H]2Cc3ccc(O)cc3[C@@]1(C)CCN2C[C@@H]1CCCO1
[8]
  Emax: 70%
[2]
  Ki: 0.17 nM
[3]
  EC50: 4 nM
[4]
  Ki: 0.073 nM

## C[C@H]1C2Cc3ccc(N4CCCC4)cc3[C@@]1(C)CCN2CC1CC1
[5]
  Ki: 1800 nM

## C[C@H]1C2Cc3ccc(N)cc3[C@@]1(C)CCN2CC1CC1
[5]
  Ki: 110 nM

## C[C@H]1[C@H]2Cc3ccc(Nc4ccccc4)cc3[C@@]1(C)CCN2CC1CC1 [listing 2 of 2 here]
[1]
  EC50: 15 nM
[3]
  EC50: 3.8 nM

## C[C@H]1C2Cc3ccc(Nc4ccncc4)cc3[C@@]1(C)CCN2CC1CC1
[2]
  Ki: 18 nM
[4]
  Ki: 2.9 nM

## CNc1ccc2c(c1)[C@@]1(C)CCN(CC3CC3)C(C2)[C@@H]1C
[5]
  Ki: 470 nM

## C[C@H]1C2Cc3ccc(NCc4ccccc4)cc3[C@@]1(C)CCN2CC1CC1 (single isomer, unassigned; (-))
[15]
  Ratio: 26

## C[C@H]1C2Cc3ccc(NCc4ccccc4)cc3[C@@]1(C)CCN2CC1CC1 (stereo in doubt; 25) [listing 2 of 2 here]
[16]
  Ratio: 12
